The values below come from PubChem BioAssay.

Values without a mark were called inactive. Records with an inconclusive call do not appear. Activity calls are given as the source filed them.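 The calls were made as follows, unless noted: active = viability increase at or above a cutoff of the median across tested compounds plus 3 SD (cut at about 8.5% in these data, passing the limit was not always enough); inconclusive = some gains above the cutoff, reason not given; inactive = the rest.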

Experiment [1] is described as follows: S. cerevisiae growth inhibition in permissive medium (OD615), pilot counter-assay for S. cerevisiae lifespan shortening project, permissive growth control (AID 705;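 active = growth inhibition above 25% in both replicates, a cutoff set 3 SD above the mean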). The following applies: OD615, 24 h, at 10 µM, hits give high values. The procedure, abridged: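 System: S. cerevisiae with engineered DeaD lifespan system. Medium: SC raffinose/galactose permissive medium. Doses: single compound dose of 10 µM, 0.25% DMSO final. Schedule: 24 h exposure, 30 °C. Measured by: OD615 turbidity read. Read-out: growth inhibition.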

Experiment [2] in a line: S. cerevisiae growth inhibition in restrictive medium, OD615, pilot screen, restrictive growth control, yeast lifespan reduction project (AID 706;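 active = growth inhibition above a set limit, 3 SD over mean compound inhibition, in both replicates, cut at about 43% in these data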). The settings on record: OD615, 48 h, at 10 µM, hits give high values. The procedure, abridged: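 Assay system – genetically modified Saccharomyces cerevisiae, DeaD replicative lifespan assay strain · Medium – CSMM-D glucose medium · Doses – 10 µM compound, 0.25% DMSO · Times – 4 h pre-incubation, 48 h exposure at 30 °C · Signal – optical density at 615 nm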

Experiment [3] in a line: doxorubicin toxicity protection in MRP-1 cells – H69AR cells, CellTiter-Glo, duplicate, MRP-1 activator project, pilot screen (AID 807).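 Also: compound pretreatment 18-22 h then 72 h combined with doxorubicin; 0% = doxorubicin alone and 100% = vehicle without doxorubicin.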 The following applies: H69AR viability with doxorubicin, CellTiter-Glo luminescence; at 10 µM; hits give high values. For orientation: ATP-based viability assays read luminescence as a measure of living cells.
Experiment [4] can be described thus: viability of HCT116 without oncogenic beta-catenin – human colon tumor cells, pilot screen (AID 823;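 active = cell viability at or below a set limit in both duplicate runs, the limit being the all-compound median minus 4 SD, cut at about 23% in these data, passing the limit was not always enough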;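 also: 0% = wells killed by 20 µM Hyamine and 100% = untreated DMSO cell wells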). The settings on record: HCT116 beta-catenin knockout viability, CellTiter-Glo, 60 h; at 10 µM; hits give low values.
A short description of experiment [5]: viability of PTEN-null HCT116 cells – cell-based, HCT116 clonal line, CellTiter-Glo, pilot screen (AID 824;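 active = viability at or below 27.92% in each of two runs, the all-compound median minus 4 SD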;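 also: 0% = 20 µM Hyamine control and 100% = vehicle cell control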). The following applies: HCT116 PTEN-deleted viability, 60 h, at 10 µM, hits give low values.
Experiment [6] in a line: RAM pathway blockade in budding yeast – dse1pr::URA3 reporter, 5-FOA selection, pilot screen (AID 869;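 active = inhibition over a set limit, the all-compound mean plus 3 SD, in both replicate runs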;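 also: 0% = DMSO wells with no growth and 100% = 10 µM 1-NA-PP1 with full growth; RAM network block rescues cells from 5-FOA so hits raise OD615 growth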). The following applies: S. cerevisiae dse1pr::URA3 5-FOA growth, OD615, 2 d; at 10 µM; hits give high values; strain carries analog-sensitive mutant Cbk1 kinase.
A short description of experiment [7]: RAM signaling pathway blockade in yeast – S. cerevisiae, Pdr1DBD-CYC8 efflux-inhibited sensitized strain, primary screen (AID 1298;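 active = RAM network inhibition above 8.4% in each of two replicates, 3 SD over the compound average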;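 also: 0% = DMSO untreated cells without growth and 100% = 10 µM 1-NA-PP1 full growth; higher means more yeast growth rescued from 5-FOA killing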). The settings on record: S. cerevisiae cbk1-as DSE1-URA3 strain, 5-FOA growth OD615, 2 d; at 50 µM; hits give high values.

For orientation: viability means a read-out of living cells in per cent, often relative to untreated cells. A word on the inhibition: it is the change of the read-out against control, counted positive when it falls. For the compound `Cc1cccc(CCNC(=O)C2CCC(CNc3c(N4CCCC4)c(=O)c3=O)CC2)c1` (centres undefined), the growth inhibition in experiment [1] is -6.65%; in experiment [2], -3.19%. For the same compound, the viability increase in experiment [3] is -1.92%. The viability in experiment [4] was 99.4%; in experiment [5], 91.2%. Also, the inhibition in experiment [6] was 1.26%. In addition, in experiment [7], the RAM network inhibition is 4.72%.
Take `CC1=C(C(=O)OC2CCCCCCC2)C(c2cccc(O)c2)NC(=O)N1` (centres undefined): the growth inhibition in experiment [1] was -1.81%; in experiment [2], 0.17%. Moreover, the viability increase in experiment [3] is 4.53%. For the same compound, the values for the viability in experiment [4] and in experiment [5] were 65.2% and 65.6%, respectively. Besides, in experiment [6], the inhibition was 0.63%. Also, in experiment [7], the RAM network inhibition was 0.89%.
Consider `O=C(C1CCN(S(=O)(=O)c2cccc3cccnc23)CC1)N1CCN(Cc2ccccc2)CC1`, for which the growth inhibition is 8.83% in experiment [1] and 5.8% in experiment [2]. The viability increase in experiment [3] is 0.23%. Besides, the viability in experiment [4] is 105%; in experiment [5], 99.5%. The inhibition in experiment [6] was -0.39%. Moreover, the RAM network inhibition in experiment [7] is 1.71%.
Turning to `CCOC(=O)c1cccc(NC(=O)CCS(=O)(=O)c2cccc3nsnc23)c1`, the growth inhibition in experiment [1] was -0.82%; in experiment [2], -22%. Besides, the viability increase in experiment [3] was -3.74%. Besides, the viability in experiment [4] was 100%; in experiment [5] it was 97%. In addition, in experiment [6], the inhibition is 0.99%. Also, the RAM network inhibition in experiment [7] was 2.43%.
Take `COc1ccc(S(=O)(=O)Cc2ccc(C(=O)NC3CCCC3)o2)cc1`: the growth inhibition is -0.76% in experiment [1] and -12% in experiment [2]. In addition, the viability increase in experiment [3] was -1.65%. In addition, the viability in experiment [4] is 108%; in experiment [5], 96.3%. The inhibition in experiment [6] was 1.19%. Besides, the RAM network inhibition in experiment [7] is 2.65%.
`CCOc1ccc(N(CC(=O)Nc2cccc(F)c2)S(=O)(=O)c2c(C)noc2C)cc1`: the growth inhibition in experiment [1] is -3.51%; in experiment [2] it was -8.12%. In addition, the viability increase in experiment [3] was -5.24%. In addition, the viability in experiment [4] was 66.5%; in experiment [5] it was 56.2%. In addition, in experiment [6], the inhibition is 3.33%. In experiment [7], the RAM network inhibition was 5.5%.
Turning to `O=C(NCC1(c2ccccc2)CCOCC1)c1ccc(Br)o1`, the growth inhibition in experiment [1] is -2.18%; in experiment [2], -3.91%. In addition, the viability increase in experiment [3] was 2.31%. Further, the values for the viability in experiment [4] and in experiment [5] were 93% and 92.3%, respectively. For the same compound, the inhibition in experiment [6] is 0.365%. The RAM network inhibition in experiment [7] was 2.97%.
On to `COC(=O)c1ccc2c(c1)N(Cc1nc(-c3cccc(C)c3)oc1C)C(=O)C1CCCN21` (centres undefined), for which the growth inhibition in experiment [1] was -13%; in experiment [2], -8.79%. Moreover, the viability increase in experiment [3] was -2.37%. For the same compound, the viability in experiment [4] is 92%; in experiment [5] it was 84.3%. Besides, in experiment [6], the inhibition was 2.06%. Besides, the RAM network inhibition in experiment [7] is 5.71%.
On to `COc1ccc(-c2nc(=S)[nH][nH]2)cc1`, for which the figures for the growth inhibition in experiment [1] and in experiment [2] were -5.89% and -17%, respectively. Further, in experiment [3], the viability increase was -1.62%. The viability was 99% in experiment [4] and 89% in experiment [5]. For the same compound, the inhibition in experiment [6] is 1.53%. Also, the RAM network inhibition in experiment [7] was 5.26%.
On to `CCOC(=O)CSc1nnc(Cn2c(=O)sc3ccccc32)n1-c1ccccc1C`, for which the growth inhibition in experiment [1] was -8.34%; in experiment [2] it was -6.71%. In addition, the viability increase in experiment [3] is -1.07%. For the same compound, the viability in experiment [4] was 96.2%; in experiment [5] it was 96%. Moreover, the inhibition in experiment [6] is 2.26%. Further, the RAM network inhibition in experiment [7] was 2.24%.
In the case of `CCOC(=O)CSc1nc2ccccc2c(=O)[nH]1`, the growth inhibition is -13.4% in experiment [1] and -17.3% in experiment [2]. Moreover, the viability increase in experiment [3] was -0.36%. Further, the viability in experiment [4] is 105%; in experiment [5] it was 100%. In addition, in experiment [6], the inhibition was 1.74%. In addition, the RAM network inhibition in experiment [7] is 3.03%.
For the compound `COc1ccc(OC)c(C2CC(=O)c3c([nH]c(C(=O)OC(C)C)c3C)C2)c1` (centres undefined), the figures for the growth inhibition in experiment [1] and in experiment [2] were -9.82% and -21.9%, respectively. Further, the viability increase in experiment [3] was -7.46%. The viability in experiment [4] is 15.2% (active); in experiment [5], 14.8% (active). Also, the inhibition in experiment [6] is 1.69%. Further, the RAM network inhibition in experiment [7] is 0.97%.
As for `COc1ccc(O)c(-c2[nH]ncc2C(=O)c2ccccc2)c1`, the growth inhibition was -14.7% in experiment [1] and -2.28% in experiment [2]. Further, the viability increase in experiment [3] was -2.45%. The viability in experiment [4] is 101%; in experiment [5] it was 94.8%. Further, in experiment [6], the inhibition was 1.27%. The RAM network inhibition in experiment [7] was 4.35%.
`Cc1nnc(NC(=O)CSc2nnc(Cc3cccn3C)n2C)s1`: the growth inhibition was -3.1% in experiment [1] and 24.4% in experiment [2]. For the same compound, in experiment [3], the viability increase was -0.3%. Moreover, the viability in experiment [4] is 98.8%; in experiment [5] it was 104%. The inhibition in experiment [6] is 0.91%. The RAM network inhibition in experiment [7] is 1.93%.
In the case of `CN1/C(=C/C=N/n2cnnc2)C(C)(C)c2ccccc21`, the figures for the growth inhibition in experiment [1] and in experiment [2] were -6.3% and -17.9%, respectively. The viability increase in experiment [3] is -0.78%. The figures for the viability in experiment [4] and in experiment [5] were 98% and 93.2%, respectively. Besides, the inhibition in experiment [6] was 0.465%. Besides, the RAM network inhibition in experiment [7] was 3.01%.
As to `Cn1cccc1Cc1nnc(SCC(=O)NC2CCCC2)n1-c1ccc(F)cc1`, the values for the growth inhibition in experiment [1] and in experiment [2] were 1.76% and 6.74%, respectively. The viability increase in experiment [3] is -2.12%. The viability in experiment [4] is 104%; in experiment [5], 96.7%. Besides, the inhibition in experiment [6] was 0.675%. For the same compound, the RAM network inhibition in experiment [7] was 3.25%.
`COC(=O)c1nc(NC(=O)C(C)(C)C)n[nH]1`: the growth inhibition in experiment [1] was -9.88%; in experiment [2] it was -18.8%. In addition, the viability increase in experiment [3] is -3.77%. The viability was 92.7% in experiment [4] and 89.8% in experiment [5]. The inhibition in experiment [6] was 2.06%. The RAM network inhibition in experiment [7] is 0.47%.
